The values that follow come from ChEMBL document CHEMBL4308900, “Synthesis and identification of 2,4-bisanilinopyrimidines bearing 2,2,6,6-tetramethylpiperidine-N-oxyl as potential Aurora A inhibitors” (Bioorg Med Chem, 2019).

The source made the active and inactive calls. No cut-off for these calls is given here.

For orientation: IC50 means the concentration that gives 50% inhibition. What is called GI50 is the concentration giving 50% growth inhibition.

Assay [1] deals with HeLa. Briefly: Induction of apoptosis in human HeLa cells assessed as upregulation of Bax protein expression up to 5 uM after 12 hrs by Western blot analysis. Format: functional, cell-based. Summed up:
(§1)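 HeLa cells treated 12 h (0.1, 1, 5 μM for apoptosis proteins); lysed in Tris pH 7.5/NP-40/SDS buffer with protease inhibitors, equal protein on 10% SDS-PAGE, PVDF, 5% BSA block, primary antibodies overnight at 4 °C, β-actin loading control; mean ± SD.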

Assay [2] has as its system HeLa. Briefly: Disruption of spindle formation in human HeLa cells assessed as formation of abnormal mitotic spindles at 0.1 to 1 uM after 24 hrs by DAPI staining based immunofluorescence microscopic analysis. The assay is classed as functional, cell-based. Put shortly:
(§2)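 HeLa cells on coverslips treated 24 h (0.1 or 1 μM; DMSO control); fixed in 4% paraformaldehyde, permeabilised in 0.1% Triton X-100 with 2% BSA, anti-α-tubulin overnight at 4 °C, FITC secondary 2 h room temperature, DAPI for DNA; confocal imaging.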

In assay [3] the test system is HeLa. The assay can be described thus: Cell cycle arrest in human HeLa cells assessed as accumulation at S phase at 5 uM after 12 hrs by propidium iodide staining-based flow cytometric analysis (reference value: 5.74%). The assay is classed as functional. Summed up:
(§3)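 HeLa cells exposed 12 h to 1 or 5 μM compound diluted from DMSO (DMSO control), fixed, stained with propidium iodide; DNA content measured by flow cytometry and G1, S, G2/M fractions calculated from the DNA histogram.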

Assay [4] has as its system HeLa. The assay can be described thus: Cell cycle arrest in human HeLa cells assessed as decrease in cdc2 protein expression up to 5 uM after 12 hrs by Western blot analysis. Format: functional, cell-based. Put shortly:
as §1
A general note: A western blot detects proteins with antibodies after separation by electrophoresis.

Assay [5] concerns HeLa. The assay can be described thus: Induction of apoptosis in human HeLa cells assessed as early apoptotic cells at 5 uM after 12 hrs by Annexin V-FITC/propidium iodide staining-based flow cytometric analysis (reference value: 0.75%). Format: functional. For orientation: A flow cytometer gives signals particle by particle.
The target in the next assay is T1, Aurora kinase A (Homo sapiens, UniProt O14965).
T1 sequence (O14965 whole entry): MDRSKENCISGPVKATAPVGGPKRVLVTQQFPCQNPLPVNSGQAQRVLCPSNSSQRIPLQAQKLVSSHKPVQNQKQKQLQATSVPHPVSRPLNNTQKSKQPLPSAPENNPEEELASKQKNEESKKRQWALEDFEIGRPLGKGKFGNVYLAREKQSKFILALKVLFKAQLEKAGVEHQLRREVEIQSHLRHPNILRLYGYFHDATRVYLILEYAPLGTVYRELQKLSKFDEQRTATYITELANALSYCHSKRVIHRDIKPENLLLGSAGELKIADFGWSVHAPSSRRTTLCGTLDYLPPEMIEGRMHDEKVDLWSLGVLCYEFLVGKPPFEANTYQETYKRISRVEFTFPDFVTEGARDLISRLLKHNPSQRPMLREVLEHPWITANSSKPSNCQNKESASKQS
Briefly: Inhibition of Aurora A phosphorylation at Thr288 residue in human HeLa cells after 12 hrs by ELISA. The assay is classed as cell-based.

Assay [6] concerns HeLa. The assay can be described thus: Cell cycle arrest in human HeLa cells assessed as accumulation at G2/M phase at 5 uM after 12 hrs by propidium iodide staining-based flow cytometric analysis (reference value: 23.57%). The assay is classed as functional. Summed up: as §3
Assay [7] concerns HeLa. Briefly: Cell cycle arrest in human HeLa cells assessed as accumulation at G1 phase at 1 uM after 12 hrs by propidium iodide staining-based flow cytometric analysis (reference value: 70.68%). Format: functional. Summed up:
as §3

For assay [8], the system named is HeLa. Briefly: Induction of apoptosis in human HeLa cells assessed as viable cells at 0.1 uM after 12 hrs by Annexin V-FITC/propidium iodide staining-based flow cytometric analysis (reference value: 91.02%). Format: functional. As to conditions: read-out: Activity.
Assay [9] concerns HeLa. Briefly: Disruption of spindle formation in human HeLa cells assessed as shrinkage of microtubule spindles at 1 uM after 24 hrs by DAPI staining based immunofluorescence microscopic analysis. Format: functional, cell-based. Summed up:
as §2

Another assay deals with LoVo. The assay can be described thus: Antiproliferative activity against human LoVo cells after 48 hrs by MTT assay. Format: functional. Put shortly: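 MTT assay: cells attached 4–6 h at 37 °C, 5% CO2, then exposed 48 h to graded concentrations from DMSO stocks; 5 mg/mL MTT added for 4 h, formazan dissolved in DMSO, absorbance at 490 nm. GI50 from log plot of percent of control versus concentration; mean of three independent experiments.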
(Tetrazolium assays rely on reduction of a dye to a coloured formazan, in cell work by metabolically active cells.)

In assay [10] the test system is HeLa. The assay can be described thus: Induction of apoptosis in human HeLa cells assessed as late apoptotic cells at 0.1 uM after 12 hrs by Annexin V-FITC/propidium iodide staining-based flow cytometric analysis (reference value: 2.32%). Format: functional.
In assay [11] the target is T2, Aurora kinase A (Homo sapiens) (UniProt O14965).
T2 sequence (whole entry): T1 sequence (O14965 whole entry)
The assay can be described thus: Inhibition of Aurora A phosphorylation at Thr288 residue in human HeLa cells at <10 nM after 12 hrs by ELISA. The assay is classed as cell-based. Put shortly: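 HeLa cells grown 12 h in 6-well dishes with compound diluted from DMSO at several concentrations; whole-cell lysate captured on anti-Aurora A or B antibody-coated wells, HRP-labelled detection, TMB substrate, stopped with sulphuric acid, absorbance at 450 nm.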

In assay [12] the test system is HeLa. The assay can be described thus: Cell cycle arrest in human HeLa cells assessed as accumulation at S phase at 1 uM after 12 hrs by propidium iodide staining-based flow cytometric analysis (reference value: 5.74%). Format: functional. Put shortly: as §3
Assay [13] has as its system HeLa. The assay can be described thus: Induction of apoptosis in human HeLa cells assessed as late apoptotic cells at 5 uM after 12 hrs by Annexin V-FITC/propidium iodide staining-based flow cytometric analysis (reference value: 2.32%). Format: functional.
For a further assay, the target named is Aurora kinase B (Homo sapiens, UniProt Q96GD4). The assay can be described thus: Inhibition of Aurora B (unknown origin) using kemptide acetate salt as substrate after 30 mins by kinase-Glo luminescence method.
Chain of Aurora kinase B (Q96GD4 whole entry): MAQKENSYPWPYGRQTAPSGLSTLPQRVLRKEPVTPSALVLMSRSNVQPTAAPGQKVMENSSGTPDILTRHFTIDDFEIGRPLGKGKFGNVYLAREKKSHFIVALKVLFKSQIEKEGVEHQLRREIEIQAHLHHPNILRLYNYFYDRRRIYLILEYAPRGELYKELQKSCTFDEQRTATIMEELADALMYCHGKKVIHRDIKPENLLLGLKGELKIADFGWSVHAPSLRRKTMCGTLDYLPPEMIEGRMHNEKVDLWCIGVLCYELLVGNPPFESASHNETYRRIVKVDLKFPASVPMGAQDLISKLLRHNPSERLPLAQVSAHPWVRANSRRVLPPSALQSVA
The test system of assay [14] is HeLa. The assay can be described thus: Cell cycle arrest in human HeLa cells assessed as decrease in accumulation at G1 phase after 12 hrs by propidium iodide staining-based flow cytometric analysis. Format: functional. Summed up: as §3
Assay [15] relates to HeLa. Briefly: Cell cycle arrest in human HeLa cells assessed as accumulation at G1 phase at 5 uM after 12 hrs by propidium iodide staining-based flow cytometric analysis (reference value: 70.68%). Format: functional. Put shortly: as §3

Take `CC1(C)CC(NC(=O)c2ccc(Nc3ncc(F)c(Nc4ccc(C(=O)Nc5ccccc5Cl)cc4)n3)cc2)CC(C)(C)N1[O]`: the result with HeLa [1], in the assay on HeLa [2], in the assay on HeLa [4] and with HeLa [9] was Active. Further, the Activity with HeLa [3] stood at 0%; in the assay with HeLa [5], 4.85%; in the assay on HeLa [6], 60.33%; with HeLa [7] it was 48%; in the assay on HeLa [10] it was 2.94%; with HeLa [12], 11.33%. Moreover, the Activity in the assay on HeLa [13] is 16.66%; with HeLa [14], “Dose-dependent effect”; in the assay with HeLa [15], 39.67%. Moreover, the results for the IC50 on Aurora kinase A and at Aurora kinase B were 8 nM and 2.55 nM, respectively. Also, in the assay with HeLa [8], the viability at 0.1 µM was determined as 90.3%. In the assay on LoVo, the 50% growth inhibitory concentration (GI50) amounted to 7300 nM. Besides, the inhibition entry in assay [11] is “inactive”.
